From ChEMBL document CHEMBL4028805, “Phenylthiazole Antibacterial Agents Targeting Cell Wall Synthesis Exhibit Potent Activity in Vitro and in Vivo against Vancomycin-Resistant Enterococci” (J Med Chem, 2017)
≈ marks a conversion by molar mass, not a printed value. Calls of active or inactive are those of the source. The rule behind the calls is not given here.

Experiments:
Acinetobacter baumannii [1] = experiment: Antibacterial activity against Acinetobacter baumanii ATCC 19606 after 18 to 22 hrs in absence of colistin by broth microdilution method; type: functional; details: ATCC 19606 = CIP 70.34 = JCM 6841
Outline: (§1)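 Broth microdilution per CLSI guidelines. Gram-negatives grown in TSB. Each strain tested alone and again with colistin at ¼ × MIC to permeabilize the outer membrane. Plates incubated at 37 °C for 18–22 h. MIC read as the lowest concentration showing no visible growth.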

Escherichia coli [2] = experiment: Antibacterial activity against Escherichia coli O157:H7 ATCC 35150 after 18 to 22 hrs in absence of colistin by broth microdilution method; type: functional
Enterobacter cloacae [3] = experiment: Antibacterial activity against Enterobacter cloacae BAA-1154 after 18 to 22 hrs in absence of colistin by broth microdilution method; type: functional
Pseudomonas aeruginosa [4] = experiment: Antibacterial activity against Pseudomonas aeruginosa ATCC 15442 after 18 to 22 hrs in absence of colistin by broth microdilution method; type: functional
Escherichia coli [5] = experiment: Antibacterial activity against Escherichia coli O157:H7 ATCC 35150 after 18 to 22 hrs in presence of 1/4 times MIC colistin by broth microdilution method; type: functional
Pseudomonas aeruginosa [6] = experiment: Antibacterial activity against Pseudomonas aeruginosa ATCC 15442 after 18 to 22 hrs in presence of 1/4 times MIC colistin by broth microdilution method; type: functional; outline: as §1
Enterobacter cloacae [7] = experiment: Antibacterial activity against Enterobacter cloacae BAA-1154 after 18 to 22 hrs in presence of 1/4 times MIC colistin by broth microdilution method; type: functional; outline: as §1
Acinetobacter baumannii [8] = experiment: Antibacterial activity against Acinetobacter baumanii ATCC 19606 after 18 to 22 hrs in presence of 1/4 times MIC colistin by broth microdilution method; type: functional; details: ATCC 19606 = CIP 70.34 = JCM 6841; outline: as §1
Klebsiella pneumoniae [9] = experiment: Antibacterial activity against Klebsiella pneumoniae BAA-1706 after 18 to 22 hrs in presence of 1/4 times MIC colistin by broth microdilution method; type: functional; outline: as §1
Klebsiella pneumoniae [10] = experiment: Antibacterial activity against Klebsiella pneumoniae BAA-1706 after 18 to 22 hrs in absence of colistin by broth microdilution method; type: functional
Bacillus subtilis = experiment: Antibacterial activity against Bacillus subtilis assessed as cell shape defects at 1 times MIC after 2 hrs in presence of methylsulfonyl methane by phase contrast microscopic analysis; type: functional
Outline: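 B. subtilis grown in LB at 37 °C to OD600 ~0.2 and treated, with or without MSM for osmotic stabilization, for 30 min or 2 h. Stained with FM 4-64 (1 μg/mL), DAPI (1 μg/mL) and SYTOX Green (1 μg/mL) to score permeability. Examined by deconvolution and phase-contrast microscopy.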

Escherichia coli [11] = experiment: Antibacterial activity against tolC deficient Escherichia coli assessed as cell lysis at 125 ug/ml after 2 hrs in presence of sucrose by FM4-64/DAPI/SYTOX Green staining-based deconvolution microscopic analysis; type: functional
Escherichia coli [12] = experiment: Antibacterial activity against tolC deficient Escherichia coli assessed as formation of spheroplasts at 125 ug/ml after 30 mins in presence of sucrose by FM4-64/DAPI/SYTOX Green staining-based deconvolution microscopic analysis; type: functional
Escherichia coli [13] = experiment: Antibacterial activity against tolC deficient Escherichia coli assessed as formation of misshapen cells at 125 ug/ml after 30 mins in presence of sucrose by FM4-64/DAPI/SYTOX Green staining-based deconvolution microscopic analysis; type: functional
[14] = Induction of proton motive force collapse in Escherichia coli inverted membrane vesicle in presence of ATP-driven PMF generation system by ACMA-based fluorescence assay; type: functional, cell membranes
Outline: (§2)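 E. coli inverted membrane vesicles (0.1 mg/mL membrane protein) with 2 μM ACMA and 0.5 mM ATP or succinate, in 10 mM HEPES-KOH, 5 mM MgSO4, 100 mM KCl, pH 7.5. Proton gradient followed by ACMA fluorescence (ex 410/em 480 nm). EC50 taken from dose-response curves. CCCP used as reference uncoupler.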

[15] = Induction of proton motive force collapse in Escherichia coli inverted membrane vesicle in presence of succinate/O2-driven PMF generation system by ACMA-based fluorescence assay; type: functional, cell membranes; outline: as §2

## CC[C@H]1OC(=O)[C@H](C)[C@@H](O[C@H]2C[C@@](C)(OC)[C@@H](O)[C@H](C)O2)[C@H](C)[C@@H](O[C@@H]2O[C@H](C)C[C@H](N(C)C)[C@H]2O)[C@](C)(O)C[C@@H](C)C(=O)[C@H](C)[C@@H](O)[C@]1(C)O [ERYTHROMYCIN]
Acinetobacter baumannii [1]
  MIC: 8 µg/mL (≈ 10.9 µM)
Escherichia coli [2]
  MIC: 64 µg/mL (≈ 87.2 µM)
Enterobacter cloacae [3]
  MIC: 128 µg/mL (≈ 174 µM)
Pseudomonas aeruginosa [4]
  MIC: 128 µg/mL (≈ 174 µM)
Escherichia coli [5]
  MIC: 1 µg/mL
Pseudomonas aeruginosa [6]
  MIC: 1 µg/mL
Enterobacter cloacae [7]
  MIC: 1 µg/mL
Acinetobacter baumannii [8]
  MIC: 0.5 µg/mL
Klebsiella pneumoniae [9]
  MIC: 0.5 µg/mL
Klebsiella pneumoniae [10]
  MIC: 128 µg/mL (≈ 174 µM)

## N[C@@H]1CONC1=O
Bacillus subtilis
  Activity: Active
Escherichia coli [11]
  Activity: Active
Escherichia coli [12]
  Activity: Active
Escherichia coli [13]
  Activity: Active

## N#CC(C#N)=NNc1cccc(Cl)c1 [CARBONYL CYANIDE M-CHLOROPHENYLHYDRAZONE]
[14]
  EC50: 400 nM
[15]
  EC50: 200 nM
